# Measurements as given in the M2OR odorant receptor database.
# Tests used:
# Details in all cases: stereoisomer not certain
# UniProt Q8VFQ6 = target: UniProt Q8VFQ6
# Outline: (§1)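 Values were gathered from published papers (main text and supplementary material), with extra details requested from the original authors when needed, and checked for typos and inconsistencies. Each receptor–molecule pair is called responsive (active) if the original authors judged the measured signal statistically different from baseline, and non-responsive (inactive) otherwise. Assay methods varied by source, often transient mammalian cell-line luciferase assays. Recorded details include cell line, G-protein, co-transfected protein and tags.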
# UniProt Q8VG26 = target: UniProt Q8VG26
# Sequence of UniProt Q8VG26 (Q8VG26 as listed by the source): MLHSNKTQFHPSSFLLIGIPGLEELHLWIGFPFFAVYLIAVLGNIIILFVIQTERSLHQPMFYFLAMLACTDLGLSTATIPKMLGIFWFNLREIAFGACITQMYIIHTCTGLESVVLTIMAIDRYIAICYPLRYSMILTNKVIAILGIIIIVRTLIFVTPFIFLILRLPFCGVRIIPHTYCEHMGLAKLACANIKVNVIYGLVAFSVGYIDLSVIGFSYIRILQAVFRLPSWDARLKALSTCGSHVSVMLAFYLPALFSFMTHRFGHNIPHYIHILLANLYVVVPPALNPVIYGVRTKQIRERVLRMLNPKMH
# Outline: as §1
# UniProt Q8VFP5 = target: T1, UniProt Q8VFP5
# T1 sequence (whole entry): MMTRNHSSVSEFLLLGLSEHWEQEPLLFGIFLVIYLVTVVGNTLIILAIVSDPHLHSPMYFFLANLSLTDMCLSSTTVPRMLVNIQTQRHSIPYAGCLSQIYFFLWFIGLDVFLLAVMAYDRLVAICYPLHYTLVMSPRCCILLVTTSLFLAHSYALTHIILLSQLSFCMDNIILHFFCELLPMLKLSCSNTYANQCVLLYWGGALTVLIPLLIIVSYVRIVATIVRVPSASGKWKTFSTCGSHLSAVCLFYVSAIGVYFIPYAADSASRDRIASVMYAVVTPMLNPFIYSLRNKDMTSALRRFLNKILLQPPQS
# Outline: as §1
# UniProt Q8VFZ6 = target: T2, UniProt Q8VFZ6
# T2 sequence (whole entry): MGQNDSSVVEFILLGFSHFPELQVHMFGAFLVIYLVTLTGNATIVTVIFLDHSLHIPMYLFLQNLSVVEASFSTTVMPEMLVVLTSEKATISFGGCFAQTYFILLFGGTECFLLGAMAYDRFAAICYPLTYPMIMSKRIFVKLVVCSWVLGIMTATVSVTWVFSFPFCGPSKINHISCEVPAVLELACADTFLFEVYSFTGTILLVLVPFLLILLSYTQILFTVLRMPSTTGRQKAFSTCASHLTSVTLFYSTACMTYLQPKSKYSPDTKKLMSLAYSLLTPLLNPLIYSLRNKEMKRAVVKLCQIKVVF
# Outline: as §1
# UniProt Q8VG01 = target: T3, UniProt Q8VG01
# T3 sequence (whole entry): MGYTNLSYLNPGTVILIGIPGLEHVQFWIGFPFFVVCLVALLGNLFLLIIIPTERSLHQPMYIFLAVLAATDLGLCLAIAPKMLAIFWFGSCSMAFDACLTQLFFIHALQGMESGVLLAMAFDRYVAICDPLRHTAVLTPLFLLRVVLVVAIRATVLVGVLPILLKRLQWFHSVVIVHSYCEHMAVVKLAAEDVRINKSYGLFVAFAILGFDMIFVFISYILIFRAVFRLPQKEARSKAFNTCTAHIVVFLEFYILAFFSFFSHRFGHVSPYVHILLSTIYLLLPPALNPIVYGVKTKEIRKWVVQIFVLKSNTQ
# Outline: as §1
# UniProt Q8VG22 = target: T4, UniProt Q8VG22
# T4 sequence (whole entry): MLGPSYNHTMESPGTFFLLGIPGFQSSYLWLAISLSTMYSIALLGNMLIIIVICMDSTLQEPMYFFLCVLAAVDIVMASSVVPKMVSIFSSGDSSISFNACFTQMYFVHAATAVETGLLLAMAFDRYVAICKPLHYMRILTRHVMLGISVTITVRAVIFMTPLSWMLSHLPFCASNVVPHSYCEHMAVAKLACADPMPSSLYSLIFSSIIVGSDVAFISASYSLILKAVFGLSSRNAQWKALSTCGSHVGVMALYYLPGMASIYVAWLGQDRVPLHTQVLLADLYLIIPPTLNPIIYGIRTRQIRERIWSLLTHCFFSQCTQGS
# Outline: as §1
# Sequence of UniProt Q8VFQ6 (Q8VFQ6 as listed by the source): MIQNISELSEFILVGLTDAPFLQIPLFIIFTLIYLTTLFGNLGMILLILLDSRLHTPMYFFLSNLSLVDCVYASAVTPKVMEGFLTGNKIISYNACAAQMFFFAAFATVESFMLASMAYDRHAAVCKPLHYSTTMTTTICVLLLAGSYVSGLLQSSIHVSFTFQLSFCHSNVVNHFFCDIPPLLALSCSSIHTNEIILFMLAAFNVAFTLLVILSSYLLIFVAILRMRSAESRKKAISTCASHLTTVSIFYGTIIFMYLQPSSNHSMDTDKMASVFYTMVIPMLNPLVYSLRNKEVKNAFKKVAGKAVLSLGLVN
smiles,measurement,setting,value
O=C1CCOc2ccccc21,odorant receptor agonist call,UniProt Q8VFQ6,inactive
CCCCCCCCCO,odorant receptor agonist call,UniProt Q8VG26,inactive
CCCCCCCO,odorant receptor agonist call,UniProt Q8VG26,inactive
CCCCCCCCO,odorant receptor agonist call,UniProt Q8VFP5,inactive
same,odorant receptor agonist call,UniProt Q8VFZ6,active
same,odorant receptor agonist call,UniProt Q8VG01,inactive
same,odorant receptor agonist call,UniProt Q8VG22,inactive
same,odorant receptor agonist call,UniProt Q8VG26,inactive
CCc1ccccc1O,odorant receptor agonist call,UniProt Q8VFP5,inactive
same,odorant receptor agonist call,UniProt Q8VG01,inactive
CC(C)CS,odorant receptor agonist call,UniProt Q8VFP5,inactive
same,odorant receptor agonist call,UniProt Q8VG01,inactive
CCCCCCC(C=O)=Cc1ccccc1,odorant receptor agonist call,UniProt Q8VFP5,inactive
same,odorant receptor agonist call,UniProt Q8VG01,inactive
c1ccc2ncccc2c1,odorant receptor agonist call,UniProt Q8VFP5,inactive
same,odorant receptor agonist call,UniProt Q8VG01,inactive
CC(=O)C=CC1=C(C)CCCC1(C)C,odorant receptor agonist call,UniProt Q8VFP5,inactive
same,odorant receptor agonist call,UniProt Q8VG01,inactive
CCSSCC,odorant receptor agonist call,UniProt Q8VFP5,inactive
same,odorant receptor agonist call,UniProt Q8VG01,inactive
Cc1ccc2c(c1)OCC(=O)CO2,odorant receptor agonist call,UniProt Q8VFP5,inactive
same,odorant receptor agonist call,UniProt Q8VG01,inactive
O=C(OCc1ccccc1)c1ccccc1O,odorant receptor agonist call,UniProt Q8VFP5,inactive
same,odorant receptor agonist call,UniProt Q8VG01,inactive
CCCC(C)C(=O)OCC (stereo not drawn),odorant receptor agonist call,UniProt Q8VFP5,inactive
same,odorant receptor agonist call,UniProt Q8VG01,inactive
Cc1ccc(C(C)C)cc1,odorant receptor agonist call,UniProt Q8VFP5,inactive
same,odorant receptor agonist call,UniProt Q8VG01,inactive
COC(OC)c1ccccc1,odorant receptor agonist call,UniProt Q8VFP5,inactive
same,odorant receptor agonist call,UniProt Q8VG01,inactive
CC=C(C)C=O,odorant receptor agonist call,UniProt Q8VFP5,inactive
same,odorant receptor agonist call,UniProt Q8VG01,inactive
CCCCCCCCC(=O)O,odorant receptor agonist call,UniProt Q8VFP5,inactive
same,odorant receptor agonist call,UniProt Q8VFZ6,inactive
same,odorant receptor agonist call,UniProt Q8VG01,inactive
same,odorant receptor agonist call,UniProt Q8VG22,inactive
same,odorant receptor agonist call,UniProt Q8VG26,inactive
CC1CCC(C(C)C)C(=O)C1 (stereo not drawn),odorant receptor agonist call,UniProt Q8VFP5,inactive
same,odorant receptor agonist call,UniProt Q8VG01,inactive
CCOC(=O)C(C)CC (stereo not drawn),odorant receptor agonist call,UniProt Q8VFP5,inactive
same,odorant receptor agonist call,UniProt Q8VG01,inactive
C=CC(C)=CCC=C(C)CCC=C(C)C,odorant receptor agonist call,UniProt Q8VFP5,inactive
same,odorant receptor agonist call,UniProt Q8VG01,inactive
C=C(C)C1CCC(C)C(O)C1 (stereo not drawn),odorant receptor agonist call,UniProt Q8VFP5,inactive
same,odorant receptor agonist call,UniProt Q8VG01,inactive
CCc1ccc(O)cc1,odorant receptor agonist call,UniProt Q8VFP5,inactive
same,odorant receptor agonist call,UniProt Q8VG01,inactive
CCCCCCO,odorant receptor agonist call,UniProt Q8VFP5,inactive
same,odorant receptor agonist call,UniProt Q8VFZ6,inactive
same,odorant receptor agonist call,UniProt Q8VG01,inactive
same,odorant receptor agonist call,UniProt Q8VG22,active
same,odorant receptor agonist call,UniProt Q8VG26,inactive
CCCCC(=O)O,odorant receptor agonist call,UniProt Q8VFP5,inactive
same,odorant receptor agonist call,UniProt Q8VFZ6,inactive
same,odorant receptor agonist call,UniProt Q8VG01,inactive
same,odorant receptor agonist call,UniProt Q8VG22,inactive
same,odorant receptor agonist call,UniProt Q8VG26,inactive
CCC(C)c1nccnc1OC (stereo not drawn),odorant receptor agonist call,UniProt Q8VFP5,inactive
same,odorant receptor agonist call,UniProt Q8VG01,inactive
CCC=CCCC=CC=O,odorant receptor agonist call,UniProt Q8VFP5,inactive
same,odorant receptor agonist call,UniProt Q8VG01,inactive
CSSSC,odorant receptor agonist call,UniProt Q8VFP5,inactive
same,odorant receptor agonist call,UniProt Q8VG01,inactive
CC1(C)CC(=O)CC(=O)C1,odorant receptor agonist call,UniProt Q8VFP5,inactive
same,odorant receptor agonist call,UniProt Q8VG01,inactive
C=CC(=C)CCC=C(C)C,odorant receptor agonist call,UniProt Q8VFP5,inactive
same,odorant receptor agonist call,UniProt Q8VG01,inactive
CC(=O)OC1(C)CCC23CC1C(C)(C)C2CCC3C (stereo not drawn),odorant receptor agonist call,UniProt Q8VFP5,inactive
same,odorant receptor agonist call,UniProt Q8VG01,inactive
CCCCCCCCCC=CC=O,odorant receptor agonist call,UniProt Q8VFP5,inactive
same,odorant receptor agonist call,UniProt Q8VG01,inactive
CCCCCC(C)O (stereo not drawn),odorant receptor agonist call,UniProt Q8VFP5,inactive
same,odorant receptor agonist call,UniProt Q8VG01,inactive
CC(CC=O)CCCC(C)(C)O (stereo not drawn),odorant receptor agonist call,UniProt Q8VFP5,inactive
same,odorant receptor agonist call,UniProt Q8VG01,inactive
C=CC(=C)CCC=C(C)CCC=C(C)C,odorant receptor agonist call,UniProt Q8VFP5,inactive
same,odorant receptor agonist call,UniProt Q8VG01,inactive
Cc1occc1SSc1ccoc1C,odorant receptor agonist call,UniProt Q8VFP5,inactive
same,odorant receptor agonist call,UniProt Q8VG01,inactive
CCCCCC=CCCC=O,odorant receptor agonist call,UniProt Q8VFP5,inactive
same,odorant receptor agonist call,UniProt Q8VG01,inactive
C=C(C)C1CC=C(C)CC1 (stereo not drawn),odorant receptor agonist call,UniProt Q8VFP5,inactive
same,odorant receptor agonist call,UniProt Q8VG01,inactive
OCCc1ccccc1,odorant receptor agonist call,UniProt Q8VFP5,inactive
same,odorant receptor agonist call,UniProt Q8VG01,inactive
CSSCc1ccco1,odorant receptor agonist call,UniProt Q8VFP5,inactive
same,odorant receptor agonist call,UniProt Q8VG01,inactive
C1CCOCC1,odorant receptor agonist call,UniProt Q8VFP5,inactive
same,odorant receptor agonist call,UniProt Q8VG01,inactive
C=C(C)C1CCC2(C)OC2C1 (stereo not drawn),odorant receptor agonist call,UniProt Q8VFP5,inactive
same,odorant receptor agonist call,UniProt Q8VG01,inactive
O=C(O)CCCCCCCCC(=O)O,odorant receptor agonist call,UniProt Q8VFP5,inactive
same,odorant receptor agonist call,UniProt Q8VG01,inactive
CCCCCCC=CC=O,odorant receptor agonist call,UniProt Q8VFP5,inactive
same,odorant receptor agonist call,UniProt Q8VG01,inactive
CCc1ncc(C)nc1CC,odorant receptor agonist call,UniProt Q8VFP5,inactive
same,odorant receptor agonist call,UniProt Q8VG01,inactive
CCc1nccnc1CC,odorant receptor agonist call,UniProt Q8VFP5,inactive
same,odorant receptor agonist call,UniProt Q8VG01,inactive
COc1nccnc1C(C)C,odorant receptor agonist call,UniProt Q8VFP5,inactive
same,odorant receptor agonist call,UniProt Q8VG01,inactive
COc1cnccn1,odorant receptor agonist call,UniProt Q8VFP5,inactive
same,odorant receptor agonist call,UniProt Q8VG01,inactive
CCc1occc(=O)c1O,odorant receptor agonist call,UniProt Q8VFP5,inactive
same,odorant receptor agonist call,UniProt Q8VG01,inactive
Cc1ccc(OC(=O)C(C)C)cc1,odorant receptor agonist call,UniProt Q8VFP5,inactive
same,odorant receptor agonist call,UniProt Q8VG01,inactive
CCCC=O,odorant receptor agonist call,UniProt Q8VFP5,inactive
same,odorant receptor agonist call,UniProt Q8VG01,inactive
CNc1ccccc1C(=O)OC,odorant receptor agonist call,UniProt Q8VFP5,inactive
same,odorant receptor agonist call,UniProt Q8VG01,inactive
O=C([O-])CCCCCCC(=O)[O-].[H+].[H+],odorant receptor agonist call,UniProt Q8VFP5,inactive
same,odorant receptor agonist call,UniProt Q8VG01,inactive
